Test results reported in ChEMBL document CHEMBL4020760, “Discovery of a Small Molecule Probe That Post-Translationally Stabilizes the Survival Motor Neuron Protein for the Treatment of Spinal Muscular Atrophy” (J Med Chem, 2017).
In brackets after ≈: the same amount, converted by molar mass. Activity calls are given as the source filed them. The rule behind the calls is not given here. Peptide text beside a SMILES is read from it. * marks the point of attachment. Cbz = O=C(OCc1ccccc1)*

Experiments:
[1] = target: Survival motor neuron protein (Homo sapiens) (UniProt Q16637); assay: Stabilization of human SMN protein expressed in HEK293 cells expressing SMN2 promoter after 24 hrs by luciferase reporter gene assay relative to control; type: cell-based
In short: (§1)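 SMN2-luc reporter cells seeded at 25,000/well overnight, then treated 24 h with six doses (3-fold serial dilutions, top final 10 or 30 μM), 0.1% DMSO. Firefly and Renilla luciferase read by dual-luciferase assay, normalized to DMSO as percent; EC50 and maximal activation from curves. Mean ± SEM, ≥3 trials.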

[2] = Aqueous solubility of the compound at pH 7.4; type: physicochemical; conditions: aqueous solution
In short: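 Kinetic solubility measured in aqueous medium at pH 7.4.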

[3] = system: Plasma; assay: Half life in mouse plasma after 60 mins; type: ADME, cell-free; conditions: 1 h
[4] = system: Liver; assay: (§2) Half life in mouse liver microsomes; type: ADME, microsome; conditions: microsomes
In short: (§3)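 Compound stability in mouse and human liver microsomes, expressed as half-life in min.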

[5] = system: Liver; assay: Half life in human liver microsomes; type: ADME, microsome; in short: as §3
[6] = target: Survival motor neuron protein (Homo sapiens) (UniProt Q16637); assay: Stabilization of SMN protein in 3813T fibroblasts derived from human SMA patient assessed as increase in SMN protein level at 2 uM after 48 hrs by SDS-PAGE and immunoblot
In short: (§4)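 hTERT-immortalized SMA patient 3813T fibroblasts seeded at 6000/well, next day dosed for 48 h at indicated concentrations, 0.1% DMSO. Lysed in boiling buffer (150 mM NaCl, 10 mM Tris pH 8.0, 2% SDS), run on 10% SDS-PAGE, SMN immunoblotted, normalized to tubulin or actin as fold over DMSO; one-way ANOVA with Dunnett.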

[7] = target: Survival motor neuron protein (Homo sapiens) (UniProt Q16637); assay: Stabilization of SMN protein in 3813T fibroblasts derived from human SMA patient assessed as increase in SMN protein level at 2 uM after 48 hrs by SDS-PAGE and immunoblot
[8] = system: Brain; assay: Cmax in mouse brain at 20 mg/kg, ip after 30 mins; type: ADME, organism-based; design: dose 20 mg/kg, route intraperitoneal; conditions: in vivo, 0.5 h, BLD = below limit of detection
[9] = system: Plasma; assay: Cmax in mouse plasma at 20 mg/kg, ip after 30 mins; type: ADME, organism-based; design: dose 20 mg/kg, route intraperitoneal; conditions: in vivo, 0.5 h, BLD = below limit of detection
[10] = Cmax in mouse brain at 20 mg/kg, ip; type: ADME, organism-based; design: dose 20 mg/kg, route intraperitoneal
[11] = target: Survival motor neuron protein (Homo sapiens) (UniProt Q16637); assay: Stabilization of SMN protein in 3813T fibroblasts derived from human SMA patient assessed as increase in SMN protein level after 48 hrs by SDS-PAGE and immunoblot; in short: as §4
[12] = Cmax in mouse plasma at 20 mg/kg, ip; type: ADME, organism-based; design: dose 20 mg/kg, route intraperitoneal; conditions: plasma
[13] = target: Survival motor neuron protein (Homo sapiens) (UniProt Q16637); assay: Stabilization of SMN protein in 3813T fibroblasts derived from human SMA patient assessed as increase in SMN protein level after 48 hrs by SDS-PAGE and immunoblot
[14] = species on record: Homo sapiens; assay: Inhibition of proteasome in HEK293 cells assessed as increase in polyubiquitinated protein level at 1 and 10 uM incubated for 2 hrs by SDS-PAGE analysis; type: cell-based
In short: (§5)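 HEK293 cells pretreated 2 h with test compound or MG-132 (1 and 10 μM), then DMSO or cycloheximide (10 μM) added and incubated a further 6 h; final DMSO 0.2%. Lysates run on 4–15% gradient SDS-PAGE; anti-ubiquitin blot for polyubiquitinated proteins, tubulin as loading control.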

[15] = species on record: Homo sapiens; assay: Inhibition of proteasome in HEK293 cells assessed as stabilization of SMN protein by measuring increase in SMN protein half life at 10 uM by pulse-chase experiment; type: cell-based
[16] = system: HEK293; assay: Effect on cycloheximide-induced reduction in basal level of polyubiquitinated protein level in HEK293 cells at 1 uM pretreated for 2 hrs followed by cycloheximide addition measured after 6 hrs by SDS-PAGE analysis; type: functional, cell-based; conditions: Homo sapiens; in short: as §5
[17] = target: Survival motor neuron protein (Homo sapiens) (UniProt Q16637); assay: Stabilization of human luc fused SMN protein expressed in HEK293 cells at 10 uM after 24 hrs in presence of 10 uM cycloheximide by luciferase reporter gene assay; type: cell-based
In short: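 SMN2-luciferase reporter cells were maintained in high-glucose DMEM with 10% FBS, Pen/Strep and hygromycin at 37 °C. They were treated at the same time with cycloheximide (10 μM), to block protein synthesis, and with compound or DMSO. Cells were lysed at set time points, and SMN2-luc (firefly) and Renilla-luc activities were read by dual-luciferase assay.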

[18] = Stabilization of human […] expressed in HEK293 cells expressing SMN2 promoter after 24 hrs by luciferase reporter gene assay; type: cell-based; conditions: HEK293, 24 h; in short: as §1
[19] = system: Renilla; assay: Effect on renilla recombinant luciferase protein expressed in HEK293 cells at 10 uM after 24 hrs in presence of 10 uM cycloheximide by renilla luciferase reporter gene assay; type: cell-based
In short: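 SMN2-luc reporter cells given cycloheximide (10 μM) together with compound (10 μM) or DMSO. Lysed at set time points; SMN-luc and Renilla-luc activities measured.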

[20] = target: Survival motor neuron protein (Homo sapiens) (UniProt Q16637); assay: Stabilization of SMN protein in HEK293 cells assessed as increase in SMN protein half life at 10 uM by pulse-chase experiment; type: cell-based
[21] = system: HEK293; assay: Stabilization of human […] expressed in HEK293 cells expressing SMN2 promoter after 24 hrs by luciferase reporter gene assay relative to control; type: cell-based; conditions: in the assay text read “SMN protein” for “SMN mRNA”; in short: as §1
[22] = as §2; type: ADME, microsome; conditions: liver microsomes; in short: as §3
[23] = system: HEK293; assay: Effect on human luciferase-tagged SMN mRNA expressed in HEK293 cells assessed as SMN exon 7 included transcript at 10 uM after 24 hrs by qRT-PCR relative to GAPDH mRNA expression; type: cell-based
In short: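 SMN2-luciferase reporter cells treated with compound; total RNA isolated with Trizol, DNase I treated and reverse transcribed. SYBR Green qPCR for SMN exon 7-included and full-length transcripts, with GAPDH as reference.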

[24] = system: HEK293; assay: Inhibition of autophagy in HEK293 cells assessed as increase in p62 level at 10 uM after 8 hrs by immunoblot analysis; conditions: Homo sapiens
[25] = system: HEK293; assay: Inhibition of autophagy in HEK293 cells assessed as increase in LC3-2 level at 10 uM after 8 hrs by immunoblot analysis; conditions: Homo sapiens

Survival motor neuron protein (Homo sapiens), sequence (Q16637 whole entry, the tested form may be a part): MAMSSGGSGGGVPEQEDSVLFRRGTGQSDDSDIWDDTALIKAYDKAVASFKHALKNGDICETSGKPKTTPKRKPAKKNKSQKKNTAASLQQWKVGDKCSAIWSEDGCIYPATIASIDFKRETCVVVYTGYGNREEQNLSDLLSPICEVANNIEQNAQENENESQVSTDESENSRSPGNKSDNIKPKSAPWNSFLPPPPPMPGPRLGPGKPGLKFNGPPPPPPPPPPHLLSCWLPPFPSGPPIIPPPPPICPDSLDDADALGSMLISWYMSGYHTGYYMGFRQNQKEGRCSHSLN

## CC(C)c1nc(NC(=O)c2ccc(F)c(Cl)c2)cs1
[1]
  Activity: 131%

## CC(C)c1cc(C(=O)Nc2ccccc2)no1
[2]
  solubility kinetic: 59 µM (≈ 13.6 µg/mL)
[3]
  t1/2: 8 min
[4]
  t1/2: < 5 min
[1]
  Activity: 190%

## Cc1c(C(=O)Nc2ccc(F)c(Cl)c2)noc1C(C)C
[3]
  t1/2: 76 min
[4]
  t1/2: < 5 min
[1]
  Activity: 182%

## Cc1ccccc1NC(=O)c1cc(C(C)C)on1
[1]
  Activity: 125%

## CC(C)c1cc(C(=S)Nc2ccc(F)c(Cl)c2)no1
[1]
  Activity: 120%

## CC(C)c1cc(C(=O)Nc2ccc(F)cc2)no1
[1]
  Activity: 182%

## CC(C)c1cc(C(=O)NC2Cc3ccccc3C2)no1
[1]
  Activity: inactive

## CC(C)c1cc(C(=O)Nc2ccncc2)no1
[1]
  Activity: inactive

## CC(C)c1cc(C(=O)Nc2nc3ccccc3[nH]2)no1
[2]
  solubility kinetic: 12 µM (≈ 3.24 µg/mL)
[4]
  t1/2: < 5 min
[1]
  Activity: 211%

## O=C(Nc1ncc(C2CCC2)s1)c1ccc(F)c(Cl)c1
[4]
  t1/2: < 5 min

## CC(C)c1cc(C(=O)Nc2ccccn2)no1
[5]
  t1/2: > 120 min
[2]
  solubility kinetic: 77 µM (≈ 17.8 µg/mL)
[6]
  fold change (FC): 2
[7]
  fold change (FC): 2
[8]
  Cmax: Bld
[9]
  Cmax: Bld
[3]
  t1/2: < 5 min
[4]
  t1/2: > 120 min
[10]
  Cmax: 5 to 6 ng/mL
[11]
  Activity: Dose-dependent effect
[12]
  Cmax: 2 to 3 ng/mL
[13]
  Activity: Dose-dependent effect
[1]
  Activity: 195%

## CC(C)c1cc(C(=O)Nc2cccc(Cl)c2)no1
[1]
  Activity: 160%

## O=C(Nc1ccc(F)c(Cl)c1)c1cc(Cc2ccccc2)on1
[1]
  Activity: 116%

## CC(C)Cc1cc(C(=O)Nc2ccc(F)c(Cl)c2)no1
[1]
  Activity: 180%

## CC(C)c1cc(CNc2ccc(F)c(Cl)c2)no1
[1]
  Activity: 137%

## COc1ccccc1NC(=O)c1cc(C(C)C)on1
[1]
  Activity: 80%

## Cc1cc(C(=O)Nc2ccc(F)c(Cl)c2)no1
[1]
  Activity: inactive

## O=C(Nc1ccc(F)c(Cl)c1)c1cc(-c2ccccc2)on1
[1]
  Activity: inactive

## CC(C)c1cc(C(=O)Nc2ccccc2Cl)no1
[1]
  Activity: 114%

## CC(C)c1cc(NC(=O)Nc2ccc(F)c(Cl)c2)no1
[1]
  Activity: inactive

## CC(C)c1cc(C(=O)Nc2nc3ccccc3s2)no1
[1]
  Activity: 124%

## CC(C)C[C@@H](C=O)NC(=O)[C@H](CC(C)C)NC(=O)[C@H](CC(C)C)NC(=O)OCc1ccccc1 (Cbz-Leu-Leu-Leu-aldehyde)
[14]
  inhibition: Active
[15]
  inhibition: Active
[16]
  Activity: Active

## COc1cc2c(c(OC)c1OC)C(c1cc(Br)ccc1F)CC(=O)N2 (stereo unspecified)
[17]
  Activity: Active
[18]
  EC50: 8.3 µM
[19]
  Activity: Active
[20]
  Activity: inactive
[21]
  Activity: 186%

## O=C(Nc1ccc(F)c(Cl)c1)c1cc(C2CCCCC2)on1
[1]
  Activity: inactive

## CC(C)c1cc(C(=O)Nc2ncco2)no1
[1]
  Activity: inactive

## CC(C)c1cc(NC(=O)c2ccc(F)c(Cl)c2)no1
[3]
  t1/2: 183 min
[1]
  Activity: 188%

## CC(C)c1cc(C(=O)Nc2ccc(F)c(Cl)c2)no1
[17]
  Activity: Active
[2]
  solubility kinetic: 6 µM (≈ 1.7 µg/mL)
[3]
  t1/2: 13 min
[22]
  half-life: ≤ 5 min
[19]
  Activity: inactive
[23]
  Activity: inactive
[20]
  Activity: Active
[1]
  Activity: 242%

## Cc1ccc(NC(=O)c2cc(C(C)C)on2)cc1
[1]
  Activity: 200%

## CC(C)c1cc(C(=O)Nc2ccccc2F)no1
[3]
  t1/2: 9 min
[1]
  Activity: 175%

## CC(C)c1cc(C(=O)Nc2nc3ccccc3n2C)no1
[1]
  Activity: 219%

## Cc1cccc(NC(=O)c2cc(C(C)C)on2)c1
[1]
  Activity: 150%

## CC(C)c1cc(C(=O)Nc2cccnc2)no1
[1]
  Activity: 94%

## CC(C)c1cc(C(=O)Nc2ccc(Cl)cc2)no1
[1]
  Activity: 168%

## CCc1cc(C(=O)Nc2ccc(F)c(Cl)c2)no1
[1]
  Activity: 165%

## COc1cccc(NC(=O)c2cc(C(C)C)on2)c1
[1]
  Activity: 147%

## CC(C)c1cc(C(=O)N2CCc3ccccc32)no1
[3]
  t1/2: < 5 min
[1]
  Activity: 164%

## O=C(CCCCCCC(=O)Nc1ccccc1)NO
[17]
  Activity: Active
[19]
  Activity: Active

## CCN(CC)CCCC(C)Nc1ccnc2cc(Cl)ccc12 (stereo unspecified)
[24]
  Activity: Active
[25]
  Activity: Active

## CC(C)c1cc(C(=O)N(C)c2ccc(F)c(Cl)c2)no1
[3]
  t1/2: 5 min
[1]
  Activity: inactive

## O=C(Nc1ccc(F)c(Cl)c1)c1ccon1
[1]
  Activity: inactive

## CC(C)c1cc(C(=O)Oc2ccc(F)c(Cl)c2)no1
[1]
  Activity: inactive

## CC(C)c1cc(C(=O)Nc2nccs2)no1
[1]
  Activity: 166%

## O=C(Nc1ccc(F)c(Cl)c1)c1cc(C2CCCC2)on1
[1]
  Activity: inactive

## CC(C)c1cc(C(=O)Nc2cccc(F)c2)no1
[2]
  solubility kinetic: 49 µM (≈ 12.2 µg/mL)
[4]
  t1/2: < 5 min
[1]
  Activity: 180%

## CC(C)(C)c1cc(C(=O)Nc2ccc(F)c(Cl)c2)no1
[1]
  Activity: 140%

## CC(C)c1cc(NC(=O)c2ccc(F)c(Cl)c2)on1
[1]
  Activity: 137%
